The record followed here is the M2OR odorant receptor database.

Common to all, as to conditions: stereoisomer not certain
One assay addresses T1, OR1F12P (Homo sapiens) (UniProt Q8NHA8).
T1 sequence (whole entry): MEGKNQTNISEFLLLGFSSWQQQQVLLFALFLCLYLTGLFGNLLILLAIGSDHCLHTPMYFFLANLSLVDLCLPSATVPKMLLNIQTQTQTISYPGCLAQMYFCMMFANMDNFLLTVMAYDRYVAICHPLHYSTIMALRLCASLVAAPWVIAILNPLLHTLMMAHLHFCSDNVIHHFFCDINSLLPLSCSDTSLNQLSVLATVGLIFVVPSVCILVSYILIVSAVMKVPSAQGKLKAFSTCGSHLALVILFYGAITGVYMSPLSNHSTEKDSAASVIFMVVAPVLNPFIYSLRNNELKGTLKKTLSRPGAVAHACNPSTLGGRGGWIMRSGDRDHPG
In a few lines:
(§1)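 Assay methods differ from source to source, frequently being transient luciferase assays in mammalian cell lines. For each receptor–molecule pair, the label responsive (active) applies when the original authors judged the measured signal statistically different from baseline, and non-responsive (inactive) applies otherwise.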

The next assay deals with T2, OR1G1 (Homo sapiens) (UniProt P47890).
T2 sequence (whole entry): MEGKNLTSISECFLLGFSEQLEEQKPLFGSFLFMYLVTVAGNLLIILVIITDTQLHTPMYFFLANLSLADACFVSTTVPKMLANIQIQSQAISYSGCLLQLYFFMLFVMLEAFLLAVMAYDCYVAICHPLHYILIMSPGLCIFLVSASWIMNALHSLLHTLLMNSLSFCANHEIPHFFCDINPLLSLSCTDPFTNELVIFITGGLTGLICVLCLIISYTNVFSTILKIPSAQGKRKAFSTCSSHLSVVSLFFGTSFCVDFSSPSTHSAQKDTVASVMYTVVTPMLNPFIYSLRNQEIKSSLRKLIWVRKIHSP
Summed up:
as §1

A further assay concerns the target T3, OR1I1 (Homo sapiens) (UniProt O60431).
T3 sequence (whole entry): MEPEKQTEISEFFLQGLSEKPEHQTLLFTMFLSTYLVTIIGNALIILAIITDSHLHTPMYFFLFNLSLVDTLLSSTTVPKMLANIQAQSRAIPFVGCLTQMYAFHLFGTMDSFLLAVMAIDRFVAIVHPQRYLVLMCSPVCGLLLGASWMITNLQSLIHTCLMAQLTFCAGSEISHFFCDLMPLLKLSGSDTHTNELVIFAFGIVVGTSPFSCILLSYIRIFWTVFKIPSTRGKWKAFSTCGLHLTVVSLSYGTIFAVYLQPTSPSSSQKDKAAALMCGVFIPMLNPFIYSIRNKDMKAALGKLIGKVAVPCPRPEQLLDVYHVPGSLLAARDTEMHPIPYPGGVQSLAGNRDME
In a few lines: as §1

The target in the next assay is T4, OR1J1 (Homo sapiens) (UniProt Q8NGS3).
T4 sequence (whole entry): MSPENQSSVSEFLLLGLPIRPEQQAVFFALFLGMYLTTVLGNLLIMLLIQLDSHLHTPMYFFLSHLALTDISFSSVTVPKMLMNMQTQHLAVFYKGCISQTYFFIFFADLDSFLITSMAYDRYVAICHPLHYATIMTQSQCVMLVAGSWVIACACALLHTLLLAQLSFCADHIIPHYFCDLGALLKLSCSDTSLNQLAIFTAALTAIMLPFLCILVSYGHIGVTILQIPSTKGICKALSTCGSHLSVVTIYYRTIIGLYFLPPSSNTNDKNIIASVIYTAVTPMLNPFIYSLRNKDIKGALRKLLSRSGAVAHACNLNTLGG
Summed up: as §1

The target in the next assay is T5, OR1K1 (Homo sapiens) (UniProt Q8NGR3).
T5 sequence (whole entry): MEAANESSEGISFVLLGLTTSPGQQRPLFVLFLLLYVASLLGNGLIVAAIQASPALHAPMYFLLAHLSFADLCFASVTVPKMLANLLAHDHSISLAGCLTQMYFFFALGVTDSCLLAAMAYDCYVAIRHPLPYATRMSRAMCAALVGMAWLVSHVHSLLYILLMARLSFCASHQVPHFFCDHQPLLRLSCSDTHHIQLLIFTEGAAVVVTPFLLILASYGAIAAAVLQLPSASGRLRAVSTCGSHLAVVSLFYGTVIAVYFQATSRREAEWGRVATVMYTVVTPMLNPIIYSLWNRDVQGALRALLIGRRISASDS
Summed up: as §1

A further assay concerns the target T6, OR1L1 (Homo sapiens) (UniProt Q8NH94).
T6 sequence (whole entry): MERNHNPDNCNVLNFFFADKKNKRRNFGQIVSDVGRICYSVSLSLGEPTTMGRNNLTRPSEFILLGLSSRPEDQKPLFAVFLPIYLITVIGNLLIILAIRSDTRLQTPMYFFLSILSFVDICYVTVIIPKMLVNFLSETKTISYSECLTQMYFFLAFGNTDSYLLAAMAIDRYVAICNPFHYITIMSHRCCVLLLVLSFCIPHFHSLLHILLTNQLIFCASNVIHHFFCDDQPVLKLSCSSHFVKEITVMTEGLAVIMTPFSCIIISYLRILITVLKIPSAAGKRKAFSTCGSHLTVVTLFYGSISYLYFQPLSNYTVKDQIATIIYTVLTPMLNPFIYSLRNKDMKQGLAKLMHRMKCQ
In a few lines:
as §1

A further assay concerns the target T7, OR1L3 (Homo sapiens) (UniProt Q8NH93).
T7 sequence (whole entry): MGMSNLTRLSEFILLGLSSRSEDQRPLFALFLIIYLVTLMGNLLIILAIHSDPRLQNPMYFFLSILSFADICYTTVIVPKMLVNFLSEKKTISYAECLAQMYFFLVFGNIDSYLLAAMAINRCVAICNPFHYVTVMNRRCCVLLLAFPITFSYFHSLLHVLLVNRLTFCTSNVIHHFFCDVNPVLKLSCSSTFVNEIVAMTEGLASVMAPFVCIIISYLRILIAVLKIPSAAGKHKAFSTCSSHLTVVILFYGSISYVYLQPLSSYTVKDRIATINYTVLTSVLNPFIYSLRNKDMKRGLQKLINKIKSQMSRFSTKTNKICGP
In a few lines:
as §1

The next assay deals with T8, OR1L4 (Homo sapiens) (UniProt Q8NGR5).
T8 sequence (whole entry): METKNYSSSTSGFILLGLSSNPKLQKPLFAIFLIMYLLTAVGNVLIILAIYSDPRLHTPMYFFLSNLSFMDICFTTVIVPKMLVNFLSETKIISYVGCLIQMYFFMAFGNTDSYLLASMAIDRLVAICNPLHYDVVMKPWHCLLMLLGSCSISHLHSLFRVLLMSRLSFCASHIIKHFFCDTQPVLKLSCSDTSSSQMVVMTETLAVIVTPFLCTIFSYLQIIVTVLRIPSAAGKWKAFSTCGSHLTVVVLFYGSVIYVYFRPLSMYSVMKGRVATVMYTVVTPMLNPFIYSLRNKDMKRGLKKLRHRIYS
Summed up:
as §1

Another assay addresses T9, OR1L6 (Homo sapiens) (UniProt Q8NGR2).
T9 sequence (whole entry): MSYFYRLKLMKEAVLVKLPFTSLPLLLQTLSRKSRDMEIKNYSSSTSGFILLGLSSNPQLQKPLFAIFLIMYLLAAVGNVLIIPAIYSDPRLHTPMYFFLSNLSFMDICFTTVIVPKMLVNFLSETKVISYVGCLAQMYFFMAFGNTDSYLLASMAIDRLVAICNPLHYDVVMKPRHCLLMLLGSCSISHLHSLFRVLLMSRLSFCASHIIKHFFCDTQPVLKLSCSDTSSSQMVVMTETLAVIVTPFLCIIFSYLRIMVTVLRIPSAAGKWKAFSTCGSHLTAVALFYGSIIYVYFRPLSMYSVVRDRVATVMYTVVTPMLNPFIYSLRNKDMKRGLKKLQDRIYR
Summed up:
as §1

Another assay concerns the target T10, OR1L8 (Homo sapiens) (UniProt Q8NGR8).
T10 sequence (whole entry): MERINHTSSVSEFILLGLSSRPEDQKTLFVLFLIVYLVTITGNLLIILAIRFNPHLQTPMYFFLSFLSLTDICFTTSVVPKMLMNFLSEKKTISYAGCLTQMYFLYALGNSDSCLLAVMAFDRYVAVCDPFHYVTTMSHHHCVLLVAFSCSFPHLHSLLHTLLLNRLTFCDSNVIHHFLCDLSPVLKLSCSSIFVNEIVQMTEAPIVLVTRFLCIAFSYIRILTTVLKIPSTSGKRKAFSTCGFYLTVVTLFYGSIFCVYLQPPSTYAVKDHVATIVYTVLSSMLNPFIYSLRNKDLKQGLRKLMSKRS
Summed up: as §1

The next assay concerns the target T11, OR1M1 (Homo sapiens) (UniProt Q8NGA1).
T11 sequence (whole entry): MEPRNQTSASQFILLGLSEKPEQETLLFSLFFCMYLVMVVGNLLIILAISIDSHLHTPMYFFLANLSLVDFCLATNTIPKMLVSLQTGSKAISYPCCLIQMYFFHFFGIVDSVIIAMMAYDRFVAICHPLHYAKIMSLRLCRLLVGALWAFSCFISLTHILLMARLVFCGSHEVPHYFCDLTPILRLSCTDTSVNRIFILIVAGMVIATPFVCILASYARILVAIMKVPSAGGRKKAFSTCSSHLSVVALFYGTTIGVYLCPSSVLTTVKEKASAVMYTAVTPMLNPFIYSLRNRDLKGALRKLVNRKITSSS
In a few lines: as §1

The target in the next assay is T12, OR1N1 (Homo sapiens) (UniProt Q8NGS0).
T12 sequence (whole entry): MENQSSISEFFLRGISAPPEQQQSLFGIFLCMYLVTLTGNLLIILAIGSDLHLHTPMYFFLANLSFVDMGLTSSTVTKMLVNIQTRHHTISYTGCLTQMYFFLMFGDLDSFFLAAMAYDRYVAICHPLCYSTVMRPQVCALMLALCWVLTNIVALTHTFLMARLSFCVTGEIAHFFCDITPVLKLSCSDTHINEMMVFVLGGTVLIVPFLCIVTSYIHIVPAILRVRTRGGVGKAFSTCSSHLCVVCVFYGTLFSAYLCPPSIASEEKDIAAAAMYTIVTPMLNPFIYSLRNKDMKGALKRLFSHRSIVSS
In a few lines: as §1

As to `CC(=O)c1c(C)c([N+](=O)[O-])c(C(C)(C)C)c([N+](=O)[O-])c1C`, the “odorant receptor agonist call” value in the assay with OR1F12P (Homo sapiens), with OR1G1 (Homo sapiens), with OR1I1 (Homo sapiens), with OR1J1 (Homo sapiens), with OR1K1 (Homo sapiens) and with OR1L1 (Homo sapiens) was “inactive” in each case. In addition, the “odorant receptor agonist call” value in the assay with OR1L3 (Homo sapiens), with OR1L4 (Homo sapiens), with OR1L6 (Homo sapiens), with OR1L8 (Homo sapiens), in the assay with OR1M1 (Homo sapiens) and in the assay with OR1N1 (Homo sapiens) was “inactive” in each case.
Regarding `CC1CCCCCCCCCCCCC(=O)C1` (stereo unspecified), the “odorant receptor agonist call” value with OR1F12P (Homo sapiens), with OR1G1 (Homo sapiens), in the assay with OR1I1 (Homo sapiens), with OR1J1 (Homo sapiens), in the assay with OR1K1 (Homo sapiens) and with OR1L1 (Homo sapiens) was “inactive” in each case. The “odorant receptor agonist call” value in the assay with OR1L3 (Homo sapiens), with OR1L4 (Homo sapiens), with OR1L6 (Homo sapiens), in the assay with OR1L8 (Homo sapiens), with OR1M1 (Homo sapiens) and with OR1N1 (Homo sapiens) was “inactive” in each case.
Consider `Cc1cnccn1`, for which the “odorant receptor agonist call” value with OR1G1 (Homo sapiens) was “active”.
`CCCCCC(=O)OC`: the “odorant receptor agonist call” value in the assay with OR1G1 (Homo sapiens) is “inactive”.
